Source: PubChem
Most compounds without a hit are left out; they make up all but 12% or so of the library.
Autophagy HCS: modulators of autophagy; MEF GFP-LC3 puncta imaging; test concentration mostly 10 µM; calls only at 10 µM (by protocol); actives 0.98% (n = 190,000); AID 463193;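 active = percentage of spot-positive cells more than 3 SD above its plate mean, without a fluorescence outlier flag or 80% toxicity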
Dynein cargo inh: blocks dynein driven cargo transport along microtubules; 3617.4 mouse cells, GR-EGFP nuclear translocation imaging; test concentration mostly 20 µM; stimulated with dexamethasone, 1 µM; stronger effect = lower value; z-score, hits read low; actives 0.47% (n = 220,000);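 active = plate z-score of nuclear minus cytoplasmic receptor signal below a set negative limit, without overly bright fluorescence or cell loss, cut at about -3.5 in these data, passing the limit was not always enough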;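 also: z-score of nuclear minus cytoplasmic ring GR-EGFP intensity difference per well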
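medium = tetracycline-free induction medium containing charcoal-stripped FBS | also added = 1.0 µM final dexamethasone stimulus | schedule = 48 h induction, 1 h compound, 30 min dex at 37 °C | technique = fixed, Hoechst-stained cells imaged at 10x for EGFP | measure = GR-EGFP nuclear translocation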
bCat nuc transl: alters nuclear translocation of beta-catenin in HeLa cells. immunofluorescence imaging. nuclear translocation activity, % at 5 µM. actives 0.3% (n = 190,000);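 active = nuclear translocation activity above 50% at 5 µM, with a well cell count of 50 or more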;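 also: per-cell ratio of nuclear to cytoplasmic median beta-catenin stain intensity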
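System: HeLa cells, endogenous beta-catenin; compound dosing: 5 µM primary single dose, 0.1% DMSO, 0.02–20 µM confirmation series; incubation: 24 h compound exposure at 37°C, 5% CO2; signal: beta-catenin immunofluorescence imaging with DAPI; evaluation: % activation, nuclear-to-cytoplasmic median beta-catenin signal ratio per cell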
CHOP inhibitor: inhibitors of CHOP induction in ER stress response | CHO-K1 CHOP-promoter luciferase, tunicamycin-induced, 15-18 h | inhibition, % at 10 µM | actives 3.8% (n = 220,000) | AID 2732;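 active = compounds that reduced the stress-induced luciferase reporter signal by more than about 70% of percent inhibition, limit read from the data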
Lmaj promast: reduces viability of Leishmania major promastigotes; resazurin fluorescence viability; inhibition, % at 10 µM; actives 9% (n = 200,000); AID 1063; in the data active = inhibition above about 50%;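 also: promastigotes grown with compound for 44 hours at 28 °C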
MT stabilizer: microtubule stabilizers in HeLa cells | HeLa tubulin immunostaining HCS, 24 h; share of cells brighter than vehicle mean+2SD | % tubulin-high responders, % at 10 µM | AID 2205 | actives 0.83% (n = 200,000);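 active = plate Z-score above 3 for both tubulin-high and condensed-nucleus cell shares, with cell loss under 80%, at 10 µM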;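 also: anti alpha tubulin signal scored within the nucleus-defined area of each cell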
L major 1uM: blocks Leishmania major promastigote growth at 1 uM, repeat screen | shares compounds with Lmaj promast | L. major promastigote growth, resazurin fluorescence, 48 h | inhibition, % at 1 µM | actives 13% (n = 1,100) | AID 1258;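 active = inhibition above about 50% in both repeat tests, limit read from the data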
Hits are given with their value; n = inactive; x = not tested or not shown; + = active, no number.

SMILES | Autophagy HCS | Dynein cargo inh | bCat nuc transl | CHOP inhibitor | Lmaj promast | MT stabilizer | L major 1uM
CCOC(=O)C(C)N1N=C(/C=C/c2ccc(OC)cc2)CCC1=O (stereo unspecified) | n | n | n | n | n | n | x
Brc1cccc(-c2n[nH]c(-c3ccccc3)n2)c1 | n | n | n | n | 57 | n | n
CCN(CC)S(=O)(=O)c1cccc(-c2nnc(SCC(=O)NC)n2N)c1 | n | n | n | n | n | n | x
O=C(CCn1cnnn1)Nc1ccc(F)cc1 | n | n | n | n | n | n | x
CC1Cc2ccccc2N1C(=S)Nc1ccc(S(N)(=O)=O)cc1 (stereo unspecified) | n | n | n | n | 80 | n | n
O=C(Cc1ccccc1)NCc1nc2ccccc2[nH]1 | n | n | x | x | n | n | x
Nc1ccc2nn(-c3cccc4ccccc34)nc2c1 | n | n | x | n | 99.4 | n | n
CCn1c(N2CCN(S(=O)(=O)c3ccc(Cl)cc3)CC2)nc2ccccc21 | n | n | n | n | 81 | n | n
COc1ccccc1NS(=O)(=O)c1cc(NC(=O)C2CCC2)ccc1N1CCCCC1 | x | n | n | n | x | x | x
Nc1nc(CN2CCCCCC2)nc(Nc2ccccc2)n1 | n | n | n | n | n | n | x
CCCCCC(=O)Nc1cc2[nH]c(=O)cc(COC)c2cc1C | n | n | x | n | n | n | x
CC(C)OCC(O)CN1CCN(CC(O)COc2ccc3c(c2)OCO3)CC1 (stereo unspecified) | n | n | n | n | n | n | x
COc1ccc(C)cc1NC(=O)CCCN1C(=S)NC(C)(C)CC1C (stereo unspecified) | n | n | n | n | n | n | x
O=C(O)CC/C(=C\c1cc([N+](=O)[O-])ccc1Cl)c1nc2ccccc2s1 | n | n | n | n | n | n | x
CCc1oc(C(=O)OC)cc1CSC(=N)N | x | n | n | n | x | x | x
Cc1ccccc1CSCCNC(=O)Nc1ccccc1 | n | n | n | n | n | n | x
CN(C)CCCC(C)(O)C(Cc1ccccc1)c1ccccc1 (stereo unspecified) | n | n | n | n | 86 | n | n
C/C(CCN1CCc2nc(-c3ccccc3)c(-c3ccccc3)cc2C1)=N\O[C@@H](C)c1cc(-c2c(C)cc(C)cc2C)no1 | n | n | x | n | 83 | n | n
CCOC(=O)c1oc2ccc(CNC(C)(C)C)c(Cl)c2c1C | n | n | n | n | 99 | n | n
N/N=C(\c1ccccc1)C12CN3CN(CN(C3)C1)C2 | n | n | n | n | 52 | n | n
COc1cc2[nH]c3c(N4CCN(c5ccccn5)CC4)ncnc3c2cc1OC | + | n | n | n | 100 | n | n
COc1cc(C(=O)NCc2ccc3c(c2)OCO3)ccc1OCc1c(C)noc1C | n | n | n | n | n | n | x
Cc1cc2c(c(/C=C/C(=O)c3ccccc3)c1)OC1(C=C2)Oc2ccccc2C(=O)N1C (stereo unspecified) | n | n | n | n | 98 | n | n
COc1ccc(C2C(C#N)=C(N)N(c3cccnc3)C3=C2C(=O)CC(C)(C)C3)cc1OC (stereo unspecified) | n | n | n | n | n | n | x
CCCCC1(Cc2ccc(OC)c([N+](=O)[O-])c2)C(=O)N(c2ccccc2)N(c2ccccc2)C1=O | n | n | n | n | n | n | x
SMILES | Autophagy HCS | Dynein cargo inh | bCat nuc transl | CHOP inhibitor | Lmaj promast | MT stabilizer | L major 1uM
C=CC[n+]1c(-c2ccc(OC)c(OC)c2)csc1NNC(=O)Nc1ccccc1 | n | n | n | n | 100 | n | n
Cc1nc(-c2cn[nH]c2)c2cc(C)oc2n1 | n | n | n | n | 61.9 | n | n
CN1CCN(/N=C/c2ccc(-c3ccccc3)cc2)CC1 | n | n | n | n | 97.8 | n | n
CCOc1cccc(OCCOCCNC(C)(C)C)c1 | n | n | n | n | n | n | x
Cc1cc2nc(SCCOC(=O)Nc3ccccc3)nc(C)c2cc1C | n | n | x | n | 65.6 | n | n
CCOc1ccc(CCNC(=O)COC(=O)c2cccc(OC)c2O)cc1OCC | n | n | n | n | n | n | x
O=c1onc(-c2cccnc2)n1-c1ccccc1F | x | n | n | n | x | x | x
Cc1cc(-n2c(C)cc(C(=S)N3CCOCC3)c2C)ccc1Br | n | n | x | n | 57 | n | n
O=C1C(=Cc2ccco2)C(=O)c2ccccc21 | n | n | n | n | n | n | x
CCN(CC)C(=S)SSC(=S)N(CC)CC | n | n | n | n | 100.3 | n | 98.0
C(=N\Nc1nc2ccccc2[nH]1)/c1ccccn1 | n | n | x | 85 | 100 | n | n
O=c1cc(-c2ccccc2Cl)oc2ccc([N+](=O)[O-])c(O)c12 | n | n | n | n | n | n | x
